Test results: ChEMBL document CHEMBL1155014, “On the antibiotic activity of oxazolomycin” (2008)
Converted amounts (≈) assume the structure as drawn. The source made the active and inactive calls. The calls are words filed in the database; no cut-off is given here.

Legend:
Assay type in all cases: functional
Escherichia coli [1] = assay: Antibacterial activity against Escherichia coli X580 at 4 mg/ml by hole plate method relative to cephalosporin C
How it was run: (§1)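 Hole-plate diffusion: compound solutions at 4 mg/ml (7:3 DMSO/H2O) were placed in wells and incubated overnight at 37 °C. Inhibition zone diameters were measured, and potency was expressed as zone size per mg/ml relative to standards prepared with cephalosporin C.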

Escherichia coli [2] = assay: Antibacterial activity against Escherichia coli X580 at 4 mg/ml by hole plate method; details: for zone of inhibition at 4000 µg/mL: read-out: IZ
How it was run: (§2)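 Hole-plate assay on bioassay plates seeded with the test organism. Compounds at 4 mg/ml in 7:3 DMSO/H2O were loaded into wells and incubated overnight at 37 °C. Inhibition zone diameters were then measured.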

Escherichia coli [3] = assay: Antibacterial activity against Escherichia coli X580 by serial dilution
How it was run: (§3)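 MIC estimated by serial dilution of compound, each dilution assayed by the hole-plate method (overnight, 37 °C). The end point is the dilution at which no inhibition zone is obtained.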

Staphylococcus aureus [4] = assay: Antibacterial activity against Staphylococcus aureus NCTC 6571 at 4 mg/ml by hole plate method; details: for zone of inhibition at 4000 µg/mL: read-out: IZ; how it was run: as §2
Staphylococcus aureus [5] = assay: Antibacterial activity against Staphylococcus aureus NCTC 6571 at 4 mg/ml by hole plate method relative to cephalosporin C; how it was run: as §1
Staphylococcus aureus [6] = assay: Antibacterial activity against Staphylococcus aureus NCTC 6571 by serial dilution; how it was run: as §3

MIC (Escherichia coli [3]) [µg/mL] | MIC (Staphylococcus aureus [6]) [µg/mL] | SMILES | Activity (Escherichia coli [1]) [millimeter/mg/ml] | zone of inhibition at 4000 µg/mL (Escherichia coli [2]) [mm] | Activity (Staphylococcus aureus [4]) | Activity (Staphylococcus aureus [5]) [millimeter/mg/ml] | zone of inhibition at 4000 µg/mL (Staphylococcus aureus [4]) [mm] | Activity (Escherichia coli [2])
500 (≈ 1760 µM) |  | CC(C)(C(=O)NCc1ccccc1)C(O)c1ccccc1 (centres undefined) | 0.005 | 17 | inactive |  |  | 
500 (≈ 1490 µM) |  | C=CCNC(=O)C(C)(C)C(O)c1ccccc1/C=C/c1ccccc1 (centres undefined) | 0.01 | 20 |  | 0.06 | 14 | 
 |  | C#CCNC(=O)C(C)(C)C(O)c1ccccc1 (centres undefined) | 0.003 | 15 | inactive |  |  | 
1000 (≈ 3860 µM) |  | C/C(=C/C=C/c1ccccc1)C(O)C(C)(C)C(N)=O (centres undefined) | 0.03 | 28 |  | 0.05 | 14 | 
 |  | CC(C)(C(=O)NCc1ccc(Br)cc1)C(O)c1ccccc1 (centres undefined) |  |  | inactive |  |  | inactive
1000 (≈ 3920 µM) |  | C=CCNC(=O)C(C)(C)C(O)CCCCCCC (centres undefined) | 0.01 | 22 | inactive |  |  | 
 |  | CC(C)(C(N)=O)C(O)/C=C/c1ccccc1 (centres undefined) |  |  | inactive |  |  | inactive
 |  | C=CCNC(=O)C(C)(C)C(O)Cc1ccccc1 (centres undefined) |  |  | inactive |  |  | inactive
 |  | C=CCNC(=O)C(C)(C)C1(O)CCCCC1 |  |  | inactive |  |  | inactive
 |  | C=CCNC(=O)C(C)(C)C(O)c1ccccc1 (racemic) |  |  | inactive |  |  | inactive
500 (≈ 1730 µM) | 4000 (≈ 13800 µM) | C=CCNC(=O)C(C)(C)C(O)CCCCc1ccccc1 (racemic) | 0.01 | 23 |  | 0.08 | 17 | 
 |  | CCCNC(=O)C(C)(C)C(O)c1ccccc1 (centres undefined) |  |  | inactive |  |  | inactive
